Bioassay records (PubChem)
Mdm2-MdmX inh: inhibitors of human Mdm2-MdmX association, primary screen, cell-based, luminescence, split luciferase, SaOS-2, uHTS. Protein Mdm4 (Homo sapiens) + E3 ubiquitin-protein ligase Mdm2 (Homo sapiens), …. SaOS-2 split-luciferase Mdm2/MdmX complementation. inhibition, % at 8 µM. 330,000 tested, 3% active. AID 485346, 2010;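 active = inhibition of at least 50% at 8 µM in the primary screen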
Target sequence (O15151 whole entry, looked up): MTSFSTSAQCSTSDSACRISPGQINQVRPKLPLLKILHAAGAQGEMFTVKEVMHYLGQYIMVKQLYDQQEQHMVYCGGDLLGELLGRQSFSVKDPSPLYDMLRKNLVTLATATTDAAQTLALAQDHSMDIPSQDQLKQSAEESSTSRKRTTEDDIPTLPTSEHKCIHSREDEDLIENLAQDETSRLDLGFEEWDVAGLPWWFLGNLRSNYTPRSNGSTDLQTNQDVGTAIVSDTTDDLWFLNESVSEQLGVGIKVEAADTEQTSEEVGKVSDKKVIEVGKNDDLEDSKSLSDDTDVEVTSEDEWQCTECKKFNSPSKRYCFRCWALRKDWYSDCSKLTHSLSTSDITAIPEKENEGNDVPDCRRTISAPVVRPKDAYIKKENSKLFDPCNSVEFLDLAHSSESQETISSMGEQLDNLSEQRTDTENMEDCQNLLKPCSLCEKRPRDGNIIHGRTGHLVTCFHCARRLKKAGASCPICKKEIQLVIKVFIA
Target sequence (Q00987 whole entry, looked up): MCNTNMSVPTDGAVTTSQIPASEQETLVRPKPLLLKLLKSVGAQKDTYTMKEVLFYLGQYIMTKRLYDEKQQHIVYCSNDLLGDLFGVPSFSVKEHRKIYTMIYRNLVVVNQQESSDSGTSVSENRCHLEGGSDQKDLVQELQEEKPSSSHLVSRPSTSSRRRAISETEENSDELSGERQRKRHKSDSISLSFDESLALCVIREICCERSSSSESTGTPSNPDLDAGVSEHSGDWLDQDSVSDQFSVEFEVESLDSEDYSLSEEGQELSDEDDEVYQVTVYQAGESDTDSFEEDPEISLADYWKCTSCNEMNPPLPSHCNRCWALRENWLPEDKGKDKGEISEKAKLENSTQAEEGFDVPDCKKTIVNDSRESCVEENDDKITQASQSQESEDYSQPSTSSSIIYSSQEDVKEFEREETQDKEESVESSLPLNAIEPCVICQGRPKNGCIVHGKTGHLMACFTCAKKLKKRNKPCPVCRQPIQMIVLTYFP
Calb FLC: C. albicans growth inhibition with fluconazole, primary screen, CaCi-2 strain, Alamar Blue fluorescence; C. albicans CaCi-2 (fluconazole-resistant clinical isolate) + fluconazole, 48 h; AID 1979, 2009; 300,000 tested, 0.57% active; growth inhibition, % (test concentration not listed);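 active = growth inhibition above about 58% in most replicates, limit read from the data, passing the limit was not always enough; inconclusive = exactly half the replicates above a set limit; inactive = most replicates below a set limit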;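 also: all wells also contain fluconazole at 8 µg/ml as a sub-toxic cotreatment; 0% = median of DMSO wells and 100% = median of geldanamycin control wells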
SKKanGAS inh: S. pyogenes SKKanGAS growth inhibitors in kanamycin, primary screen, streptokinase expression inhibitor project, SKKanGAS strain, BacTiter-Glo luminescence; 6 h; inhibition, % at 7.5 µM; 300,000 tested, 1.3% active; AID 1662, 2009;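 active = mean replicate score, as percent of positive control median, at least 50; inconclusive = mean below 50 but one replicate at or above 50; inactive = mean and every replicate below 50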;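 also: strain carries kanamycin resistance gene driven by streptokinase promoter and grows in 40 µg/ml kanamycin; loss of luminescence reflects streptokinase promoter inhibition or plain growth inhibition; 0% = median of DMSO wells and 100% = positive control at its reference dose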
CSC inhib: cancer stem cell viability inhibitors, primary screen, luminescence. cancer stem cell-like cells viability. inhibition, % at 7.5 µM. 300,000 tested, 1.1% active; in the data active = inhibition above about 75%; inconclusive = no clear call, values can overlap the other calls; tested in HMLE shEcad cells
T cruzi inh: inhibitors of intracellular T. cruzi growth, primary screen, luminescence, NIH3T3 host cells | 300,000 tested, 1.4% active | AID 1885, 2009 | inhibition, % (no concentration beside the values) | T. cruzi beta-gal in NIH3T3, 90 h;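 active = mean inhibition across valid replicates above about 55%, limit read from the data; inconclusive = mean below that limit but half or more replicates reach it; inactive = mean below it, under half of replicates reach it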;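 also: signal also drops with host cell toxicity which is not excluded here; 0% = plate median of DMSO wells and 100% = zero luminescence signal; higher percent means less beta-gal luminescence so fewer parasites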
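System: mouse NIH/3T3 fibroblasts infected with β-gal-expressing T. cruzi Tulahuen C4 / Input: NIH/3T3 cells, 5,000 per well / Buffer or medium: Low-serum DMEM with 2% FBS / Probe or stimulus: 5000 reporter trypomastigotes per well / Schedule: ≥90 h infection period, 3 h prior cell attachment / Measured by: GalScreen luminescence, 60 min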
Beta apoptosis: inhibitors of cytokine-induced beta cell apoptosis, primary screen, luminescence; INS-1E cytokine-induced death, ATP luminescence, 48 h; percent of positive-control rescue, neutral wells zero; protection from apoptosis, % (concentration not given with the values); 300,000 tested, 0.8% active; AID 435005, 2010;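 active = Every replicate reaches about 75%, or at least half do and their mean reaches it too, limit read from the data; inconclusive = At least half of replicates reach the limit but their mean does not; inactive = Under half of replicates reach the limit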;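 also: 0% = cytokine-treated negative control wells and 100% = positive control rescue; higher means more ATP so stronger rescue from cytokine killing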
An asterisk follows results filed as active; ? = inconclusive; . = no result given. Sampled rows, rich in hits. Any-hit rate of the full collection: about 5.7%.

SMILES	Mdm2-MdmX inh	Calb FLC	SKKanGAS inh	CSC inhib	T cruzi inh	Beta apoptosis
CCCc1ccc(Oc2cc(NN3CCCCC3)c([N+](=O)[O-])cc2[N+](=O)[O-])cc1	27.9	5.5	-3.6	-10.5	-3.3	-4.0
Cc1nnc(NC(=O)CSc2nnc(CC(=O)Nc3ccccc3F)n2C)s1	5.8	0.4	-2.9	-14.7	-8.1	1.2
c1ccc(NNC2=NCCCCC2)cc1	9.2	-15.8	-0.8	84.0*	13.0	1.6
COc1cc(N)c(Cl)cc1C(=O)OCC(=O)NC(=O)NCc1ccco1	0.2	.	.	2.9	.	-5.1
O=C(Nc1ccccc1)c1nc[nH]c1C(=O)NCCCNC(=O)c1[nH]cnc1C(=O)Nc1ccccc1	39.4	.	.	-5.6	.	2.9
COc1ccccc1NC(=O)c1ccc(NC(=O)c2ccc(=O)[nH]c2)cc1	24.6	.	.	-16.2	.	0.6
O=C(O)C1Nc2ccc(Br)cc2C2C=CCC12 (stereo unspecified)	27.5	19.7	10.1	-3.3	0.1	-1.5
O=C(N=C1SC2CS(=O)(=O)CC2N1c1cc(Cl)ccc1Cl)C1CCCO1 (stereo unspecified)	0.8	.	16.1	-0.8	-3.5	2.2
O=C1CCCCN1CC(=O)N1CCCC(Nc2ccc(F)cc2)C1 (stereo unspecified)	19.7	?	-1.9	-11.3	-1.3	-4.0
Cc1ccc(-c2nnc(N3CCCCCC3)c3ccccc23)cc1	8.7	-1.6	3.9	44.9	64.1*	12.0
CC(=O)c1sc(NC(=O)CN2C(=O)C3CC=CCC3C2=O)nc1-c1ccccc1 (stereo unspecified)	-14.4	7.9	18.4	5.3	-16.2	1.6
Cc1ccc(NC(=O)N(Cc2cccnc2)Cc2ccco2)cc1C	21.3	21.6	-10.7	0.5	67.2*	-6.0
O=C(COc1ccccc1)N1CCN(c2nnc(-c3ccccc3)c3ccccc23)CC1	-8.0	4.9	11.7	-6.1	55.2*	13.8
CCCCC[n+]1ccn(C2=C([O-])c3ccccc3C(=O)/C2=N\S(=O)(=O)c2ccc(Cl)cc2)c1	30.8	20.6	73.1*	16.7	45.8	108.7*
CCN(CC)CCNC(=O)c1ccc(NC(=O)c2ccc(S(=O)(=O)N3CCCCCC3)cc2)cc1	7.8	2.3	4.6	.	5.1	2.0
CCOc1ccc2nc(N=NC3=C(O)CC(C)(C)CC3=O)sc2c1	28.6	89.5*	1.6	24.7	-12.9	0.3
COc1cccc(NC(=O)Nc2ccc(C)c(Cl)c2)c1	-43.6	-32.3	2.4	16.3	60.7*	11.6
O=C(CN1CCN(S(=O)(=O)c2ccc(Br)cc2)CC1)N/N=C/c1ccc(Cl)c([N+](=O)[O-])c1	29.9	-3.1	11.3	58.9	-4.7	-1.0
Cc1ccc(S(=O)(=O)N(C(=O)c2ccncc2)c2ccc3oc4c(c3c2)CCCC4)cc1[N+](=O)[O-]	20.3	-1.6	12.3	.	7.0	1.1
NS(=O)(=O)c1cnccc1Oc1cccc(Cl)c1	-10.9	-6.5	5.3	-0.7	-9.9	.
Cc1ccc(Cc2cnc(N3C(=N)SC(c4ccccc4)C3=O)s2)cc1 (stereo unspecified)	22.0	0.1	103.5*	30.4	-26.0	0.3
Cc1cc(C)nc(-n2ncc3c2CC(c2cccc(Cl)c2)CC3=O)n1 (stereo unspecified)	29.4	23.0	5.9	81.1*	7.7	-12.2
COc1cc([N+](=O)[O-])c(N2CCOCC2)c([N+](=O)[O-])c1OC	9.2	19.7	-1.2	-3.0	75.4*	-8.8
Cc1nn(-c2ccccc2)c(N2CCCCC2)c1/C=N/O	4.9	-9.4	-2.7	163.7*	14.9	-9.7
Clc1ccc(OCCn2ccnc2)c2ccccc12	10.0	100.6*	-5.0	13.2	69.7*	-6.4
SMILES	Mdm2-MdmX inh	Calb FLC	SKKanGAS inh	CSC inhib	T cruzi inh	Beta apoptosis
Cc1ccc(S(=O)(=O)Nc2ccc3c(c2)n(C)c(=O)n3C)cc1	37.2	-0.2	1.3	-6.6	-16.5	-5.8
Cc1ccc(NC(=O)N(Cc2ccco2)C(C)c2ccco2)cc1C (stereo unspecified)	-21.4	2.0	6.2	8.1	7.5	2.2
CCCCNc1nc(N(C)c2ccccc2)nc(-n2ccnc2)n1	-1.6	9.3	18.2	-16.2	60.5*	11.7
Cc1ccc(C)c2[nH]c(=O)c(CN(Cc3ccco3)C(=O)Nc3ccccc3)cc12	19.0	-3.4	5.4	-6.0	17.4	5.4
COCCCNC(=O)c1c(N)n(/N=C/c2ccccn2)c2nc3ccccc3nc12	32.1	4.6	36.6	.	24.3	.
O=C(CSc1nnc(-c2ccc(Br)cc2)o1)Nc1cccc(C(=O)O)c1	49.0	2.3	0.6	-9.4	1.4	-3.3
CC1(C)Cc2ccccc2-c2nnc(-c3ccc4ccccc4n3)n21	5.9	?	8.2	-15.9	18.2	2.8
Cc1nn2c(NCCCN(C)C)c3c(nc2c1-c1ccccc1)CCC3	9.4	-14.6	0.6	.	68.9*	-2.3
COC(CN(C)C(=O)c1cn(C)c2ccc(S(=O)(=O)N(C)C3CCCCC3)cc2c1=O)OC	-10.4	-4.3	-1.5	-6.7	-1.3	-10.1
COc1ccc(Sc2nc(-c3ccccn3)ncc2OC)cc1	26.7	2.3	10.5	-7.2	62.6*	89.5*
CC(C)Oc1ccc(C(=O)Nc2cc(S(=O)(=O)N3CCOCC3)ccc2N2CCOCC2)cc1	10.3	.	.	.	.	.
O=c1c2ccccc2nc(-c2ccc(Cl)cc2Cl)n1O	-7.1	83.8*	13.1	22.7	3.4	-3.0
CCOC(=O)c1c(-c2ccc(Cl)cc2)csc1NC(=O)CNCc1ccco1	-6.9	1.5	24.0	77.3*	6.6	1.7
O=S(=O)(NCC(c1cccnc1)N1CCN(Cc2ccccc2)CC1)c1cc(F)ccc1F (stereo unspecified)	25.5	-7.4	0.7	-0.3	58.9*	6.0
Cc1ccc(C(C)(C)C)cc1S(=O)(=O)N1CCC(C(=O)N2CCN(c3ccc(O)cc3)CC2)CC1	13.5	.	.	.	.	15.6
COc1cc(C(=O)NCCC(C)C)ccc1OCc1ccc(Cl)cc1Cl	18.3	2.4	23.1	-14.8	69.9*	17.9
COc1cc(/C=C(/C(=O)c2cccs2)c2nc3ccccc3[nH]2)ccc1O	48.8	3.2	5.3	60.9	-15.5	83.2*
